According to ChEMBL document CHEMBL1138778, “Effects of altering the electronics of 2-methoxyestradiol on cell proliferation, on cytotoxicity in human cancer cell cultures, and on tubulin polymerization” (J Med Chem, 2004):

What was measured:
[1] = test system: HOP-62; assay: Growth inhibitory concentration against human lung cancer HOP-62 cell line; assay type: functional
Method in brief: (§1)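 Screen over 10^-4 to 10^-8 M in a human cancer cell line panel. GI50 is the concentration giving 50% growth inhibition of the individual cell line.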

[2] = test system: UACC-62; assay: Growth inhibitory concentration required against human melanoma UACC-62 cancer cell line; assay type: functional; method in brief: as §1
[3] = test system: HCT-116; assay: Growth inhibitory concentration against human colon cancer HCT116 cell line; assay type: functional; method in brief: as §1
[4] = test system: MDA-MB-435; assay: Growth inhibitory concentration required against human breast MDA-MB-435 cancer cell line; assay type: functional; method in brief: as §1
[5] = Average concentration required for 50% growth inhibition of human cancer cell line (tested); assay type: functional; details: Cancer cell lines
Method in brief: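 Mean graph midpoint: average of the individual cell line GI50 values across all cancer lines screened over 10^-4 to 10^-8 M. GI50 values falling outside this range were set to 10^-8 M (below) or 10^-4 M (above).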

[6] = test system: MDA-MB-231; assay: Inhibitory concentration against growth of MDA-MB-231 cancer cell line; assay type: functional, cell-based; details: Homo sapiens
Method in brief: (§2)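 MDA-MB-231 cells in DMEM/F12 (1:1) with 10% FBS, seeded at 1000 cells/well and attached overnight. Cells were exposed to compound for 48 h. Proliferation was read by BrdU-incorporation colorimetric ELISA or by cell counting, in triplicate, with experiments repeated at least twice.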

[7] = target: Tubulin (Bos taurus, UniProt Q6B856+Q862L2+Q862F3); assay: Inhibitory concentration against bovine tubulin polymerization; assay type: functional
Method in brief: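 Bovine brain tubulin, 1.2 mg/mL (12 μM), was preincubated with a range of compound concentrations and then chilled on ice. GTP was added and assembly followed by turbidity at 350 nm for 20 min at 26 °C. IC50 is the concentration halving assembly at 20 min, from at least two independent assays.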

[8] = test system: HUVEC; assay: Inhibitory concentration required against growth of HUVEC […] cell line; assay type: functional, cell-based; details: Homo sapiens
Method in brief: as §2, with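 “HUVEC, used up to five passages” for “MDA-MB-231 cells”, “EGM” for “DMEM/F12 (1:1)”, “bovine brain extract and antibiotic-antimycotic,” for “10% FBS,”, “3000” for “1000”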

[9] = test system: SN12C; assay: Growth inhibitory concentration required for against human renal SN12C cancer cell line; assay type: functional; method in brief: as §1
[10] = test system: SF-539; assay: Growth inhibitory concentration required against human CNS SF-539 cancer cell line; assay type: functional; method in brief: as §1
[11] = test system: OVCAR-3; assay: Growth inhibitory concentration required against human ovarian OVCAR-3 cancer cell line; assay type: functional; method in brief: as §1
[12] = test system: DU-145; assay: Growth inhibitory concentration required against human prostate DU-145 cancer cell line; assay type: functional; method in brief: as §1

| SMILES | GI50 [1] | GI50 [2] | GI50 [3] | GI50 [4] | GI50 [5] | IC50 [6] | IC50 [7] | IC50 [8] | GI50 [9] | GI50 [10] | GI50 [11] | GI50 [12] |
| --- | --- | --- | --- | --- | --- | --- | --- | --- | --- | --- | --- | --- |
| C[C@]12CC[C@@H]3c4cc(CO)c(O)cc4CC[C@H]3[C@@H]1CC[C@@H]2O | 72.4 µM | 23.4 µM | 74.1 µM | 24 µM | 34.7 µM | 99.2 µM | > 40 µM | 7.73 µM | 63.1 µM | 38 µM | 31.6 µM | 70.8 µM |
| CCOc1cc2c(cc1O)CC[C@@H]1[C@@H]2CC[C@]2(C)[C@@H](O)CC[C@@H]12 | – | – | – | – | – | 0.55 µM | – | 0.12 µM | – | – | – | – |
| CC#Cc1cc2c(cc1O)CC[C@@H]1[C@@H]2CC[C@]2(C)[C@@H](O)CC[C@@H]12 | – | – | – | – | – | 3.99 µM | – | 0.52 µM | – | – | – | – |
| C[C@]1(O)CC[C@H]2[C@@H]3CCc4cc(O)ccc4[C@H]3CC[C@@]21C | 18.2 µM | 1.48 µM | 0.7 µM | 0.19 µM | 2.5 µM | 7.14 µM | 5.6 µM | 3.09 µM | 10.2 µM | 0.35 µM | 0.66 µM | 2 µM |
| C=CCc1cc2c(cc1O)CC[C@@H]1[C@@H]2CC[C@]2(C)[C@@H](O)CC[C@@H]12 | 13.8 µM | 13.2 µM | 14.1 µM | 15.1 µM | 18.2 µM | 33.4 µM | > 40 µM | 8.51 µM | 18.2 µM | 21.9 µM | 21.9 µM | 24 µM |
| CCC(=O)c1cc2c(cc1O)CC[C@@H]1[C@@H]2CC[C@]2(C)[C@@H](O)CC[C@@H]12 | 15.1 µM | 11.5 µM | 9.3 µM | 2.4 µM | 12 µM | 15.8 µM | > 40 µM | 22.5 µM | 13.8 µM | 11.7 µM | 4 µM | 15.5 µM |
| CC(=O)Oc1cc2c(cc1C(C)(F)F)[C@H]1CC[C@]3(C)[C@@H](OC(C)=O)CC[C@H]3[C@@H]1CC2 | 31.6 µM | 12.3 µM | 10.7 µM | 20.9 µM | 11.7 µM | 95.9 µM | > 40 µM | 32.3 µM | 27.5 µM | 20 µM | 1.9 µM | 13.8 µM |
| CN(C)CCC/N=C/c1cc2c(cc1O)CC[C@@H]1[C@@H]2CC[C@]2(C)[C@@H](O)CC[C@@H]12 | 21.4 µM | 13.8 µM | 12.6 µM | 22.9 µM | 20 µM | – | > 40 µM | – | 25.7 µM | 18.2 µM | 19.5 µM | 20.9 µM |
| C/C(COc1cc2c(cc1O)CC[C@@H]1[C@@H]2CC[C@]2(C)[C@@H](O)CC[C@@H]12)=N/O | 23.4 µM | 15.5 µM | 18.2 µM | 24 µM | 24 µM | – | > 40 µM | – | 27.5 µM | 20.9 µM | 20.4 µM | 29.5 µM |
| C=C1CC[C@H]2[C@@H]3CCc4cc(O)c(OCC)cc4[C@H]3CC[C@]12C | 0.56 µM | 0.54 µM | 0.6 µM | 0.08 µM | 0.79 µM | 0.7 µM | 2.9 µM | 0.26 µM | 0.19 µM | 0.12 µM | 0.28 µM | 0.47 µM |
| COc1cc2c(cc1O)CC[C@@H]1[C@@H]2CC[C@@]2(C)[C@H]1CC[C@]2(C)O | 15.2 µM | 6.3 µM | 2.8 µM | 1.4 µM | 10.2 µM | 3.33 µM | > 40 µM | 2.4 µM | 7.8 µM | 6.9 µM | 7.1 µM | 12.3 µM |
| C[C@]12CC[C@@H]3c4cc(/C=N/C5CC5)c(O)cc4CC[C@H]3[C@@H]1CC[C@@H]2O | 24 µM | 16.2 µM | 12.3 µM | 16.2 µM | 16.6 µM | – | > 40 µM | – | 70.8 µM | 17 µM | 14.5 µM | 16.6 µM |
| CC(=O)c1cc2c(cc1O)CC[C@@H]1[C@@H]2CC[C@]2(C)[C@@H](O)CC[C@@H]12 | 5.4 µM | 24.5 µM | – | 4.3 µM | 17.4 µM | 13.6 µM | > 20 µM | 15.6 µM | 53.7 µM | 18.6 µM | 25.7 µM | 55 µM |
| COc1cc2c(cc1O)CC[C@@H]1[C@@H]2CC[C@@]2(C)[C@H]1CC[C@]2(C)[C@H](O)c1ccccc1 | 18.2 µM | 13.5 µM | 17 µM | 16.2 µM | 14.5 µM | 47.2 µM | > 40 µM | 21 µM | 14.1 µM | 17.8 µM | 14.1 µM | 5.1 µM |
| CC#Cc1cc2c(cc1O)CC[C@@H]1[C@@H]2CC[C@@]2(C)[C@H]1CC[C@]2(C)O | 3.1 µM | 4 µM | 4.3 µM | 0.3 µM | 3.2 µM | 5.99 µM | 11 µM | 1.94 µM | 7.4 µM | 2.6 µM | 1.5 µM | 4.1 µM |
| C[C@]12CC[C@@H]3c4cc(C(F)(F)C(F)(F)F)c(O)cc4CC[C@H]3[C@@H]1CC[C@@H]2O | – | 13.8 µM | 17.8 µM | 12 µM | 18.6 µM | 47.5 µM | > 40 µM | 25 µM | 16.6 µM | 18.2 µM | 13.2 µM | 14.5 µM |
| CCOc1cc2c(cc1O)CC[C@@H]1[C@@H]2CC[C@@]2(C)[C@H]1CC[C@]2(C)O | 5 µM | 3.74 µM | 3.5 µM | 1.3 µM | 4.7 µM | 18.4 µM | 4.8 µM | 5.7 µM | 4.5 µM | 2.8 µM | 2.8 µM | 5.2 µM |
| COc1cc2c(cc1O)CC[C@@H]1[C@@H]2CC[C@@]2(C)[C@H]1CC[C@@]2(O)C(F)(F)F | – | 18.2 µM | 22.4 µM | 16.2 µM | 19.5 µM | 49.3 µM | > 40 µM | 40 µM | 24.5 µM | 19.5 µM | 15.8 µM | 18.2 µM |
| COCc1cc2c(cc1O)CC[C@@H]1[C@@H]2CC[C@]2(C)[C@@H](O)CC[C@@H]12 | 83.2 µM | 24.5 µM | 33.1 µM | 7.8 µM | 38 µM | 54 µM | > 40 µM | 28.8 µM | 56.2 µM | 33.9 µM | 40.7 µM | 64.6 µM |
| COc1cc2c(cc1O)CCC1[C@@H]2CC[C@@]2(C)[C@H]1CCC2(F)F (single isomer, unassigned) | 81.3 µM | 58.9 µM | 66.1 µM | 35.5 µM | 40.7 µM | 70.8 µM | > 40 µM | 58.3 µM | 24.5 µM | 31.6 µM | 43.7 µM | 56.2 µM |
| C[C@]12CC[C@@H]3c4ccc(O)cc4CCC3[C@@H]1CCC2(F)F (single isomer, unassigned) | 19.5 µM | 14.1 µM | 14.5 µM | 15.8 µM | 16.6 µM | 54.4 µM | > 40 µM | 6.6 µM | 18.6 µM | 17.4 µM | 11 µM | 16.6 µM |
